Data taken from ChEMBL document CHEMBL1649165, “Activity profile in vitro of micafungin against Spanish clinical isolates of common and emerging species of yeasts and molds” (2009).
≈ marks a conversion by molar mass, not a printed value. *1 amine or outer side, *2 acyl side, *3 side chain or, on linkers, in order; H or OH if unused. Where a SMILES comes first, the peptide text is derived from it. Bridges are numbered along the chain shown (N, C = ends). [ ]: non-standard residue; d: D form. The star is where a group is joined. pTerphenylCO(4''-OnC5H11) = CCCCCOc1ccc(-c2ccc(-c3ccc(C(=O)*)cc3)cc2)cc1; Orn(4R-OH,5R-OH) = O=C([C@H](C[C@@H](O)[C@@H](O)N[*:3])N[*:1])[*:2]; hTyr(3S-OH,4S-OH) = N[C@H](C(=O)O)[C@H](O)[C@@H](O)c1ccc(O)cc1; Pro(3S-OH,4S-Me) = C[C@H]1CN[C@H](C(=O)O)[C@H]1O; Hyp = O=C(O)[C@@H]1C[C@@H](O)CN1

Columns and labels:
Type in all cases: functional
Candida albicans = assay: Antimicrobial activity against Candida albicans by broth microdilution method
Summary of the method: (§1)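 Clinical isolates from human patients, tested by broth microdilution using the AFST-EUCAST reference procedure for fermentative yeasts. The MIC was read per that reference method.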

Candida tropicalis = assay: Antimicrobial activity against Candida tropicalis by broth microdilution method; summary of the method: as §1
Pichia kudriavzevii = assay: Antimicrobial activity against Candida krusei by broth microdilution method; summary of the method: as §1
Clavispora lusitaniae = assay: Antimicrobial activity against Candida lusitaniae by broth microdilution method; summary of the method: as §1
Debaryomyces hansenii = assay: Antimicrobial activity against Candida famata by broth microdilution method; summary of the method: as §1
Pichia norvegensis = assay: Antimicrobial activity against Candida norvegensis by broth microdilution method; summary of the method: as §1
Candida metapsilosis = assay: Antimicrobial activity against Candida metapsilosis by broth microdilution method; details: Lodderomyces metapsilosis; summary of the method: as §1
Candida orthopsilosis = assay: Antimicrobial activity against Candida orthopsilosis by broth microdilution method; details: Lodderomyces orthopsilosis; summary of the method: as §1
[1] = tested on: Kazachstania pintolopesii; assay: Antimicrobial activity against Candida pintolopesii by broth microdilution method; details: Arxiozyma pintolopesii; summary of the method: as §1
[Candida] zeylanoides = Antimicrobial activity against Candida zeylanoides by broth microdilution method; details: Dujonia zeylanoides; summary of the method: as §1
Saccharomyces cerevisiae = assay: Antimicrobial activity against Saccharomyces cerevisiae by broth microdilution method
[2] = tested on: Cryptococcus deneoformans; assay: Antimicrobial activity against Cryptococcus neoformans var. neoformans by broth microdilution method
Summary of the method: (§2)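 Clinical isolates of nonfermentative yeasts, tested by broth microdilution following EUCAST recommendations. The only change from that method was a minor modification to improve growth.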

Trichosporon asahii = assay: Antimicrobial activity against Trichosporon asahii by broth microdilution method
Summary of the method: (§3)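 Nonfermentative yeast clinical isolates (Rhodotorula, Trichosporon) tested by broth microdilution. The EUCAST yeast recommendations were followed strictly, with one minor modification to improve growth. MIC was read as the endpoint.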

Trichosporon inkin = assay: Antimicrobial activity against Trichosporon inkin by broth microdilution method; summary of the method: as §3
Trichosporon jirovecii = assay: Antimicrobial activity against Trichosporon jirovecii by broth microdilution method; details: Cutaneotrichosporon jirovecii; summary of the method: as §3
Naganishia albida = assay: Antimicrobial activity against Cryptococcus albidus by broth microdilution method; summary of the method: as §2
Ustilago = assay: Antimicrobial activity against Ustilago spp by broth microdilution method
Trichosporon domesticum = assay: Antimicrobial activity against Trichosporon mycotoxinivorans by broth microdilution method; details: Apiotrichum domesticum
Summary of the method: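 Spanish human clinical isolates were tested as nonfermentative yeasts by broth microdilution. The method strictly followed the EUCAST recommendations, with a minor modification to improve growth, and the read-out was the MIC.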

Trichosporon = assay: Antimicrobial activity against Trichosporon spp. by broth microdilution method; summary of the method: as §3
Aspergillus versicolor = assay: Antimicrobial activity against Aspergillus versicolor by broth microdilution method
Summary of the method: (§4)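 Clinical mould isolates, tested by broth microdilution using the AFST-EUCAST reference method for filamentous fungi. For echinocandins, the endpoint was the minimum effective concentration: the lowest drug concentration giving aberrant hyphal growth, read with an inverted microscope.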

Aspergillus ustus = assay: Antimicrobial activity against Aspergillus ustus by broth microdilution method; summary of the method: as §4
Fennellia nivea = assay: Antimicrobial activity against Aspergillus niveus by broth microdilution method; summary of the method: as §4
Aspergillus = assay: Antimicrobial activity against Aspergillus spp. by broth microdilution method; summary of the method: as §4
Fusarium solani = assay: Antimicrobial activity against Fusarium solani by broth microdilution method
Summary of the method: (§5)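 Filamentous fungus clinical isolates tested by the AFST-EUCAST reference broth microdilution method for moulds. For echinocandins, the endpoint was the minimum effective concentration: the lowest drug concentration giving aberrant hyphal growth, read with an inverted microscope.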

Paecilomyces lilacinus = assay: Antimicrobial activity against Paecilomyces lilacinus by broth microdilution method; details: Purpureocillium lilacinum; summary of the method: as §5
Acremonium sp. = assay: Antimicrobial activity against Acremonium sp.by broth microdilution method; summary of the method: as §4
[3] = tested on: Scopulariopsis brevicaulis; assay: Antimicrobial activity against Scopulariopsis brevicaulis by broth microdilution method; summary of the method: as §5
Phialemonium curvatum = assay: Antimicrobial activity against Phialemonium curvatum by broth microdilution method; details: Thyridium curvatum; summary of the method: as §5
[4] = Antimicrobial activity against Hormographiella aspergillata by broth microdilution method; details: Coprinopsis cinerea; summary of the method: as §5
Coprinellus domesticus = assay: Antimicrobial activity against Hormographiella verticillata by broth microdilution method; summary of the method: as §5
Neurospora sitophila = assay: Antimicrobial activity against Chrysonilia sitophila by broth microdilution method; summary of the method: as §4
Scedosporium apiospermum = assay: Antimicrobial activity against Scedosporium apiospermum by broth microdilution method; summary of the method: as §5
Exophiala dermatitidis = assay: Antimicrobial activity against Exophiala dermatitidis by broth microdilution method
Cladosporium = assay: Antimicrobial activity against Cladosporium spp. by broth microdilution method; summary of the method: as §4
[5] = tested on: Cladophialophora bantiana; assay: Antimicrobial activity against Cladophialophora bantiana by broth microdilution method; summary of the method: as §4
Scytalidium hyalinum = assay: Antimicrobial activity against Scytalidium hyalinum by broth microdilution method; details: Neoscytalidium hyalinum; summary of the method: as §5
Lecythophora hoffmannii = assay: Antimicrobial activity against Lecythophora hoffmannii by broth microdilution method; details: Coniochaeta hoffmannii; summary of the method: as §5
Lichtheimia corymbifera = assay: Antimicrobial activity against Mycocladus corymbiferus by broth microdilution method; summary of the method: as §5
Mucor = assay: Antimicrobial activity against Mucor spp.by broth microdilution method; summary of the method: as §5
[6] = tested on: Cunninghamella bertholletiae; assay: Antimicrobial activity against Cunninghamella bertholletiae by broth microdilution method; summary of the method: as §4
Rhizomucor = assay: Antimicrobial activity against Rhizomucor spp.by broth microdilution method; summary of the method: as §5
Saksenaea vasiformis = assay: Antimicrobial activity against Saksenaea vasiformis by broth microdilution method; summary of the method: as §5
Exophiala jeanselmei = assay: Antimicrobial activity against Exophiala jeanselmei by broth microdilution method
Beauveria bassiana = assay: Antimicrobial activity against Beauveria bassiana by broth microdilution method; summary of the method: as §4

`CCCCCOc1ccc(-c2ccc(-c3ccc(C(=O)N[C@H]4C[C@@H](O)[C@@H](O)NC(=O)[C@@H]5[C@@H](O)[C@@H](C)CN5C(=O)[C@H]([C@@H](C)O)NC(=O)[C@H]([C@H](O)[C@@H](O)c5ccc(O)cc5)NC(=O)[C@@H]5C[C@@H](O)CN5C(=O)[C@H]([C@@H](C)O)NC4=O)cc3)cc2)cc1` [ANIDULAFUNGIN] ({pTerphenylCO(4''-OnC5H11)}-[Orn(4R-OH,5R-OH)]T[Hyp][hTyr(3S-OH,4S-OH)]T[Pro(3S-OH,4S-Me)]; lactam 1-C) showed an MIC50 (Candida albicans) of 0.03 µg/mL (≈ 0.0263 µM), an MIC90 (Candida albicans) of 0.03 µg/mL (≈ 0.0263 µM) and an MIC50 (Candida tropicalis) of 0.03 µg/mL (≈ 0.0263 µM). It also gave an MIC90 (Candida tropicalis) of 0.03 µg/mL (≈ 0.0263 µM), an MIC50 (Pichia kudriavzevii) of 0.03 µg/mL (≈ 0.0263 µM) and an MIC90 (Pichia kudriavzevii) of 0.06 µg/mL (≈ 0.0526 µM). It also gave an MIC50 (Clavispora lusitaniae) of 0.03 µg/mL (≈ 0.0263 µM), an MIC90 (Clavispora lusitaniae) of 0.12 µg/mL (≈ 0.105 µM) and an MIC50 (Debaryomyces hansenii) of 0.06 µg/mL (≈ 0.0526 µM). For the same molecule, the MIC90 (Debaryomyces hansenii) was 0.25 µg/mL (≈ 0.219 µM), the MIC50 (Pichia norvegensis) was 0.06 µg/mL (≈ 0.0526 µM) and the MIC90 (Pichia norvegensis) was 0.25 µg/mL (≈ 0.219 µM). The MIC50 (Candida metapsilosis) was 0.06 µg/mL (≈ 0.0526 µM), the MIC90 (Candida metapsilosis) was 0.25 µg/mL (≈ 0.219 µM) and the MIC50 (Candida orthopsilosis) was 0.06 µg/mL (≈ 0.0526 µM). The MIC90 (Candida orthopsilosis) was 0.25 µg/mL (≈ 0.219 µM), the MIC50 [1] was 0.06 µg/mL (≈ 0.0526 µM) and the MIC90 [1] was 0.25 µg/mL (≈ 0.219 µM). The MIC50 ([Candida] zeylanoides) was 0.06 µg/mL (≈ 0.0526 µM), the MIC90 ([Candida] zeylanoides) was 0.25 µg/mL (≈ 0.219 µM) and the MIC50 (Saccharomyces cerevisiae) was 0.12 µg/mL (≈ 0.105 µM). The MIC90 (Saccharomyces cerevisiae) was 0.25 µg/mL (≈ 0.219 µM), the MIC50 [2] was > 16 µg/mL and the MIC90 [2] was > 16 µg/mL. For the same molecule, the MIC50 (Trichosporon asahii) was > 16 µg/mL, the MIC90 (Trichosporon asahii) was > 16 µg/mL and the MIC50 (Trichosporon inkin) was > 16 µg/mL. For the same molecule, the MIC90 (Trichosporon inkin) was > 16 µg/mL, the MIC50 (Trichosporon jirovecii) was > 16 µg/mL and the MIC90 (Trichosporon jirovecii) was > 16 µg/mL. For the same molecule, the MIC50 (Naganishia albida) was > 16 µg/mL, the MIC90 (Naganishia albida) was > 16 µg/mL and the MIC50 (Ustilago) was > 16 µg/mL. The MIC90 (Ustilago) was > 16 µg/mL, the MIC50 (Trichosporon domesticum) was > 16 µg/mL and the MIC90 (Trichosporon domesticum) was > 16 µg/mL. The MIC50 (Trichosporon) was > 16 µg/mL, the MIC90 (Trichosporon) was > 16 µg/mL and the MIC50 (Aspergillus versicolor) was 0.03 µg/mL (≈ 0.0263 µM). The MIC90 (Aspergillus versicolor) was 0.03 µg/mL (≈ 0.0263 µM), the MIC50 (Aspergillus ustus) was 0.06 µg/mL (≈ 0.0526 µM) and the MIC90 (Aspergillus ustus) was 0.25 µg/mL (≈ 0.219 µM). The MIC50 (Fennellia nivea) was 0.06 µg/mL (≈ 0.0526 µM), the MIC90 (Fennellia nivea) was 0.25 µg/mL (≈ 0.219 µM) and the MIC50 (Aspergillus) was 0.06 µg/mL (≈ 0.0526 µM). The MIC90 (Aspergillus) was 0.25 µg/mL (≈ 0.219 µM), the MIC50 (Fusarium solani) was > 16 µg/mL and the MIC90 (Fusarium solani) was > 16 µg/mL. For the same molecule, the MIC50 (Paecilomyces lilacinus) was > 16 µg/mL, the MIC90 (Paecilomyces lilacinus) was > 16 µg/mL and the MIC50 (Acremonium sp.) was 0.03 µg/mL (≈ 0.0263 µM). For the same molecule, the MIC90 (Acremonium sp.) was 0.03 µg/mL (≈ 0.0263 µM), the MIC50 [3] was > 16 µg/mL and the MIC90 [3] was > 16 µg/mL. The MIC50 (Phialemonium curvatum) was > 16 µg/mL, the MIC90 (Phialemonium curvatum) was > 16 µg/mL and the MIC50 [4] was > 16 µg/mL. For the same molecule, the MIC90 [4] was > 16 µg/mL, the MIC50 (Coprinellus domesticus) was > 16 µg/mL and the MIC90 (Coprinellus domesticus) was > 16 µg/mL. For the same molecule, the MIC50 (Neurospora sitophila) was > 16 µg/mL, the MIC90 (Neurospora sitophila) was > 16 µg/mL and the MIC50 (Scedosporium apiospermum) was 0.5 µg/mL (≈ 0.438 µM). It also gave an MIC90 (Scedosporium apiospermum) of 4 µg/mL (≈ 3.51 µM), an MIC50 (Exophiala dermatitidis) of 0.03 µg/mL (≈ 0.0263 µM) and an MIC90 (Exophiala dermatitidis) of 0.06 µg/mL (≈ 0.0526 µM). For the same molecule, the MIC50 (Cladosporium) was 0.03 µg/mL (≈ 0.0263 µM), the MIC90 (Cladosporium) was 0.06 µg/mL (≈ 0.0526 µM) and the MIC50 [5] was 0.03 µg/mL (≈ 0.0263 µM). It also gave an MIC90 [5] of 0.06 µg/mL (≈ 0.0526 µM), an MIC50 (Scytalidium hyalinum) of 0.03 µg/mL (≈ 0.0263 µM) and an MIC90 (Scytalidium hyalinum) of 0.06 µg/mL (≈ 0.0526 µM). For the same molecule, the MIC50 (Lecythophora hoffmannii) was 0.03 µg/mL (≈ 0.0263 µM), the MIC90 (Lecythophora hoffmannii) was 0.06 µg/mL (≈ 0.0526 µM) and the MIC50 (Lichtheimia corymbifera) was > 16 µg/mL. For the same molecule, the MIC90 (Lichtheimia corymbifera) was > 16 µg/mL, the MIC50 (Mucor) was > 16 µg/mL and the MIC90 (Mucor) was > 16 µg/mL. For the same molecule, the MIC50 [6] was > 16 µg/mL, the MIC90 [6] was > 16 µg/mL and the MIC50 (Rhizomucor) was > 16 µg/mL. For the same molecule, the MIC90 (Rhizomucor) was > 16 µg/mL, the MIC50 (Saksenaea vasiformis) was > 16 µg/mL and the MIC90 (Saksenaea vasiformis) was > 16 µg/mL. The MIC50 (Exophiala jeanselmei) was 0.03 µg/mL (≈ 0.0263 µM), the MIC90 (Exophiala jeanselmei) was 0.06 µg/mL (≈ 0.0526 µM) and the MIC50 (Beauveria bassiana) was > 16 µg/mL. For the same molecule, the MIC90 (Beauveria bassiana) was > 16 µg/mL.
